This note sets out measurements from PubChem BioAssay.

Test [1] is described as follows: S. cerevisiae growth inhibition in permissive medium (OD615), pilot counter-assay for S. cerevisiae lifespan shortening project, permissive growth control (AID 705;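 active = growth inhibition above 25% in both replicates, a cutoff set 3 SD above the mean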). The conditions noted are these: OD615, 24 h, at 10 µM, hits give high values. Put shortly: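 Material: engineered DeaD yeast; compound dosing: one dose 10 µM, DMSO 0.25% final; measure: yeast growth inhibition indicated by reduced 24 h OD615; detection: OD615 turbidity read; incubation: cells pre-grown 4 h, then 24 h compound exposure, 30 °C humidified; medium: permissive synthetic complete medium with raffinose and galactose carbon sources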

The nature of test [2]: S. cerevisiae growth inhibition in restrictive medium, OD615, pilot screen, restrictive growth control, yeast lifespan reduction project (AID 706;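 active = growth inhibition above a set limit, 3 SD over mean compound inhibition, in both replicates, cut at about 43% in these data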;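 note: modified DeaD lifespan yeast strain shifted to restrictive glucose medium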). As to conditions: OD615, 48 h, at 10 µM, hits give high values. Put shortly:
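material = engineered S. cerevisiae DeaD strain | medium = glucose-based CSMM-D restrictive medium | times = 4 h pre-incubation, 48 h exposure at 30 °C | technique = OD615 absorbance reading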

Test [3] can be described thus: doxorubicin toxicity protection in MRP-1 cells – H69AR cells, CellTiter-Glo, duplicate, MRP-1 activator project, pilot screen (AID 807;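 active = viability increase at or above a cutoff of the median across tested compounds plus 3 SD, cut at about 8.5% in these data, passing the limit was not always enough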;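 note: compound pretreatment 18-22 h then 72 h combined with doxorubicin; 0% = doxorubicin alone and 100% = vehicle without doxorubicin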). As to conditions: H69AR viability with doxorubicin, CellTiter-Glo luminescence; at 10 µM; hits give high values. On the technique in general: ATP-based viability assays read luminescence as a measure of living cells.
The nature of test [4]: viability of HCT116 without oncogenic beta-catenin – human colon tumor cells, pilot screen (AID 823).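 Note: 0% = wells killed by 20 µM Hyamine and 100% = untreated DMSO cell wells.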 As to conditions: HCT116 beta-catenin knockout viability, CellTiter-Glo, 60 h; at 10 µM; hits give low values.
The nature of test [5]: viability of PTEN-null HCT116 cells – cell-based, HCT116 clonal line, CellTiter-Glo, pilot screen (AID 824;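 active = viability at or below 27.92% in each of two runs, the all-compound median minus 4 SD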;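 note: 0% = 20 µM Hyamine control and 100% = vehicle cell control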). The conditions noted are these: HCT116 PTEN-deleted viability, 60 h, at 10 µM, hits give low values.
Test [6] is described as follows: RAM pathway blockade in budding yeast – dse1pr::URA3 reporter, 5-FOA selection, pilot screen (AID 869;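 active = inhibition over a set limit, the all-compound mean plus 3 SD, in both replicate runs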;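 note: 0% = DMSO wells with no growth and 100% = 10 µM 1-NA-PP1 with full growth; RAM network block rescues cells from 5-FOA so hits raise OD615 growth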). As to conditions: S. cerevisiae dse1pr::URA3 5-FOA growth, OD615, 2 d; at 10 µM; hits give high values; strain carries analog-sensitive mutant Cbk1 kinase.
The nature of test [7]: RAM signaling pathway blockade in yeast – S. cerevisiae, Pdr1DBD-CYC8 efflux-inhibited sensitized strain, primary screen (AID 1298;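 active = RAM network inhibition above 8.4% in each of two replicates, 3 SD over the compound average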;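 note: 0% = DMSO untreated cells without growth and 100% = 10 µM 1-NA-PP1 full growth; higher means more yeast growth rescued from 5-FOA killing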). The conditions noted are these: S. cerevisiae cbk1-as DSE1-URA3 strain, 5-FOA growth OD615, 2 d; at 50 µM; hits give high values.

A number with no mark means an inactive call. Records with an inconclusive call do not appear. Calls of active or inactive are those of the source.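 Rule for the calls, unless noted: active = cell viability at or below a set limit in both duplicate runs, the limit being the all-compound median minus 4 SD (cut at about 23% in these data, passing the limit was not always enough); inconclusive = no clear call, values can overlap the other calls; inactive = the rest.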

One may read the viability as a read-out of living cells in per cent, often relative to untreated cells. In general, inhibition refers to the share of the control response that was lost under treatment. As to `CCOc1ccc(-n2c(SCC(=O)Nc3ccc4c(c3)OCO4)nc3c(c2=O)SCC3)cc1`, the values for the growth inhibition in test [1] and in test [2] were 3.25% and -5.91%, respectively. Also, the viability increase in test [3] is -1.65%. Besides, the viability in test [4] was 92.5%; in test [5], 86.5%. For the same compound, in test [6], the inhibition is 1.83%. Also, the RAM network inhibition in test [7] is 4.16%.
On to `Cc1cc(C)cc(-c2nc(-c3ccncc3)no2)c1`, for which the values for the growth inhibition in test [1] and in test [2] were 0.275% and 15.9%, respectively. Further, the viability increase in test [3] is 3.69%. For the same compound, the viability was 91.1% in test [4] and 92% in test [5]. Moreover, the inhibition in test [6] was 1.11%. Besides, the RAM network inhibition in test [7] is 5.99%.
With `Cc1cc2ccccc2n1CCNC(=O)COc1ccccc1`, the values for the growth inhibition in test [1] and in test [2] were -3.44% and 11.8%, respectively. The viability increase in test [3] is -0.8%. In addition, the viability in test [4] was 99.2%; in test [5], 94.2%. The inhibition in test [6] is 2.31%. Moreover, the RAM network inhibition in test [7] was 8.38%.
In the case of `COc1ccc(N(CC(=O)N2CCN(c3ccccc3)CC2)S(=O)(=O)c2c(C)noc2C)cc1`, the growth inhibition in test [1] was -9.29%; in test [2], -0.83%. For the same compound, the viability increase in test [3] is -4.48%. The viability in test [4] was 93.7%; in test [5], 85.6%. The inhibition in test [6] is 0.315%. In test [7], the RAM network inhibition is 3.7%.
As to `COCCN1C=C(C(=O)OC)C(c2cc(Br)c(OC)c(OC)c2)C(C(=O)OC)=C1`, the figures for the growth inhibition in test [1] and in test [2] were 1.89% and -0.035%, respectively. Besides, the viability increase in test [3] was -2.7%. Besides, the viability in test [4] is 80.8%; in test [5], 71.9%. In addition, the inhibition in test [6] is 2.16%. Besides, the RAM network inhibition in test [7] was 8.73%.
Turning to `CCOC(=O)N1CCN(C(=O)C(C)(C)Oc2ccc(Cl)cc2)CC1`, the values for the growth inhibition in test [1] and in test [2] were -8.16% and -2.48%, respectively. For the same compound, in test [3], the viability increase is -1.61%. The viability in test [4] is 93%; in test [5], 96.1%. Besides, in test [6], the inhibition was 0.28%. For the same compound, the RAM network inhibition in test [7] is 3.09%.
With `Cn1c(Cn2c(=O)sc3ccccc32)nnc1SCC(=O)Nc1ccccc1F`, the growth inhibition was -5.34% in test [1] and -10% in test [2]. Besides, the viability increase in test [3] was -1.11%. Moreover, the viability is 104% in test [4] and 99.4% in test [5]. Moreover, the inhibition in test [6] was 1.62%. In test [7], the RAM network inhibition is 9.24%.
`CC(C)Cc1cc(-c2ccco2)c(C#N)c(N)n1`: the growth inhibition was -11.4% in test [1] and -17.1% in test [2]. For the same compound, the viability increase in test [3] is -4.39%. Further, the viability in test [4] is 80.9%; in test [5] it was 89.4%. Moreover, in test [6], the inhibition was 3.23%. Further, the RAM network inhibition in test [7] was 9.01%.
As for `COC(=O)C1=C(C)N(C)C(=O)NC1c1ccc(C)cc1` (configuration not stated), the growth inhibition is 0.9% in test [1] and -13.4% in test [2]. The viability increase in test [3] is 0.2%. For the same compound, the results for the viability in test [4] and in test [5] were 105% and 101%, respectively. In test [6], the inhibition was 2.69%. Moreover, in test [7], the RAM network inhibition was -0.17%.
For `COc1ccc(C(=O)NCC23C=CC(O2)C2C(=O)N(Cc4ccccc4)C(=O)C23)cc1` (configuration not stated), the growth inhibition in test [1] was -5.3%; in test [2], 13.4%. In test [3], the viability increase was -0.77%. Besides, the results for the viability in test [4] and in test [5] were 85.1% and 88.8%, respectively. Also, the inhibition in test [6] was 2.19%. For the same compound, the RAM network inhibition in test [7] is 3.67%.
Regarding `CCOC(=O)CN1CC23C=CC(O2)C(C(=O)O)C3C1=O` (configuration not stated), the growth inhibition in test [1] was 2.83%; in test [2], -3.85%. Further, the viability increase in test [3] was 0.14%. The figures for the viability in test [4] and in test [5] were 103% and 107%, respectively. Moreover, the inhibition in test [6] was 0.73%. Also, in test [7], the RAM network inhibition was 4%.
Consider `CCOc1ccc(-c2cc(CCCC(=O)NCc3cccnc3)no2)cc1`, for which the growth inhibition in test [1] is 0.205%; in test [2], 12.9%. Moreover, the viability increase in test [3] is -3.69%. The viability was 82.2% in test [4] and 92.9% in test [5]. The inhibition in test [6] was 0.54%. The RAM network inhibition in test [7] is 2.74%.
Turning to `CSc1nc(C)nc2c1c(=O)n(C)c(=O)n2C`, the growth inhibition was 9.37% in test [1] and 6.23% in test [2]. Besides, in test [3], the viability increase is -1.42%. The viability in test [4] was 108%; in test [5], 94.2%. For the same compound, in test [6], the inhibition is 0.68%. The RAM network inhibition in test [7] was 0.26%.
For `O=C(CN1C(=O)C2C3C=CC(C3)C2C1=O)Nc1ccc2nccnc2c1` (configuration not stated), the growth inhibition in test [1] is 7.15%; in test [2] it was -1.04%. Moreover, in test [3], the viability increase was -1.76%. Further, the viability in test [4] is 105%; in test [5] it was 95.2%. Also, in test [6], the inhibition is 2.29%. For the same compound, in test [7], the RAM network inhibition is 0.31%.
Take `COC(=O)c1ccc(C)c(NS(=O)(=O)c2ccc(OC)cc2)c1`: the growth inhibition in test [1] is -0.83%; in test [2] it was -23.9%. For the same compound, in test [3], the viability increase is -5.33%. Besides, the viability was 16.6% (active) in test [4] and 20.5% (active) in test [5]. Moreover, in test [6], the inhibition was 2.15%. Also, the RAM network inhibition in test [7] is 9.79%.
Consider `CCSCCOC(=O)C1=C(C)NC(=O)NC1c1ccc2c(c1)OCO2` (configuration not stated), for which the growth inhibition in test [1] was 3.31%; in test [2], 3.72%. Moreover, the viability increase in test [3] is -1.35%. Also, the values for the viability in test [4] and in test [5] were 94.3% and 94.5%, respectively. Besides, the inhibition in test [6] was 2.05%. Besides, the RAM network inhibition in test [7] was 0.41%.
